# Test results: ChEMBL document CHEMBL3351508, “Second-generation antibacterial benzimidazole ureas: discovery of a preclinical candidate with reduced metabolic liability” (J Med Chem, 2014)
# Experiments:
# [1] = tested on: Streptococcus pneumoniae; assay: Antibacterial activity against Streptococcus pneumoniae ATCC 10015 by CLSI method; format: functional
# Outline: (§1)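 Broth microdilution MIC in liquid medium following CLSI methods, with ATCC strains. Each run was accepted only if comparator antibiotics fell within their recommended quality-control ranges for the appropriate ATCC strain.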
# [2] = tested on: Enterococcus faecalis; assay: Antibacterial activity against Enterococcus faecalis ATCC 29212 by CLSI method; format: functional; outline: as §1
# [3] = tested on: Staphylococcus aureus; assay: Antibacterial activity against Staphylococcus aureus ATCC 29213 by CLSI method in presence of human 50% serum; format: functional; outline: as §1
# [4] = tested on: Staphylococcus aureus; assay: Antibacterial activity against Staphylococcus aureus ATCC 29213 by CLSI method; format: functional; outline: as §1
# [5] = tested on: Haemophilus influenzae; assay: Antibacterial activity against Haemophilus influenzae ATCC 49247 by CLSI method; format: functional; outline: as §1
# [6] = biological target: DNA gyrase (Escherichia coli, UniProt P0AES4+P0AES6); assay: Inhibition of […] Escherichia coli DNA gyrase A2B2 using pBR322 plasmid DNA as substrate by coupled enzyme reaction assay; format: protein-complex assay
# [7] = Inhibition of Staphylococcus aureus DNA topoisomerase-4 C2E2 using pBR322 plasmid DNA as substrate by coupled enzyme reaction assay
# [8] = Drug metabolism in monkey liver microsomes assessed as compound formation treated with 30 uM 1-Ethyl-3-(5-(5-fluoropyridin-3-yl)-7-(pyrimidin-2-yl)-1H-benzo-[d]imidazol-2-yl)urea for 1 hr; format: ADME, Macaca mulatta; conditions: rhesus monkey
# [9] = tested on: Liver microsome; assay: Drug metabolism in rat liver microsomes assessed as compound formation treated with 30 uM 1-Ethyl-3-(5-(5-fluoropyridin-3-yl)-7-(pyrimidin-2-yl)-1H-benzo-[d]imidazol-2-yl)urea for 1 hr; format: ADME
# [10] = tested on: Liver microsome; assay: Drug metabolism in human liver microsomes assessed as compound formation treated with 30 uM 1-Ethyl-3-(5-(5-fluoropyridin-3-yl)-7-(pyrimidin-2-yl)-1H-benzo-[d]imidazol-2-yl)urea for 1 hr; format: ADME
# [11] = Drug metabolism in human liver S9 fractions assessed as compound formation treated with 30 uM 1-Ethyl-3-(5-(5-fluoropyridin-3-yl)-7-(pyrimidin-2-yl)-1H-benzo-[d]imidazol-2-yl)urea for 1 hr; format: ADME, subcellular, Liver S9 fraction; conditions: s9, 1 h
# [12] = biological target: T1, Cytochrome P450 1A2 (Homo sapiens, UniProt P05177); assay: Drug metabolism in recombinant CYP1A2 (unknown origin) assessed as compound formation treated with 10 uM 1-Ethyl-3-(5-(5-fluoropyridin-3-yl)-7-(pyrimidin-2-yl)-1H-benzo-[d]imidazol-2-yl)urea for 30 mins; conditions: recombinant enzyme, 0.5 h
# T1 sequence (P05177 whole entry): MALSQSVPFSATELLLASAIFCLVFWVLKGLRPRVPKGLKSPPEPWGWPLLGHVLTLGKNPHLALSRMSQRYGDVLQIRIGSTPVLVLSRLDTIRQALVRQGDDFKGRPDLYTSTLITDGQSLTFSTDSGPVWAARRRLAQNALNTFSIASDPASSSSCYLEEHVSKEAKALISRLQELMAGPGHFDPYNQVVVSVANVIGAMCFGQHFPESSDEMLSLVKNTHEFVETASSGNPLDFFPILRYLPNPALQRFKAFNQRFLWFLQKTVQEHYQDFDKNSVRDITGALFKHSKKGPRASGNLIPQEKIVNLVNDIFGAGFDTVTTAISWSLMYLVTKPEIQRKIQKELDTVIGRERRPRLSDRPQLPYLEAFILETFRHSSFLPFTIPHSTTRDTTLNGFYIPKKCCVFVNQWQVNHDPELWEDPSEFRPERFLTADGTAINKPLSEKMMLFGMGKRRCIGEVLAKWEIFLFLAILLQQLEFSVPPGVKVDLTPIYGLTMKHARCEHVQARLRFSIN
# [13] = biological target: Cytochrome P450 3A4 (Homo sapiens, UniProt P08684); assay: Drug metabolism in recombinant CYP3A4 (unknown origin) assessed as compound formation treated with 1 uM 1-Ethyl-3-(5-(5-fluoropyridin-3-yl)-7-(pyrimidin-2-yl)-1H-benzo-[d]imidazol-2-yl)urea for 30 mins; format: ADME; conditions: recombinant enzyme, 0.5 h, in the assay text read “10 uM” for “1 uM”
# Outline: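 Parent at 1 and 10 μM was incubated with individual recombinant CYP supersomes, with and without NADPH, for 0, 15 and 30 min. Formation of the imine metabolite was quantified by LC-MS/MS.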
# [14] = biological target: Cytochrome P450 2D6 (Homo sapiens, UniProt P10635); assay: Drug metabolism in recombinant CYP2D6 (unknown origin) assessed as compound formation treated with 10 uM 1-Ethyl-3-(5-(5-fluoropyridin-3-yl)-7-(pyrimidin-2-yl)-1H-benzo-[d]imidazol-2-yl)urea for 30 mins; conditions: recombinant enzyme, 0.5 h
# [15] = tested on: Enterococcus faecium; assay: Antibacterial activity against Enterococcus faecium ATCC 49624 by CLSI method; format: functional; outline: as §1
# [16] = tested on: Rattus norvegicus; assay: Dose normalized AUC in rat at 30 mg/kg, po; format: ADME, organism-based; parameters: dose 30 mg/kg, route oral; conditions: in vivo
# Chain of Cytochrome P450 3A4 (P08684 whole entry): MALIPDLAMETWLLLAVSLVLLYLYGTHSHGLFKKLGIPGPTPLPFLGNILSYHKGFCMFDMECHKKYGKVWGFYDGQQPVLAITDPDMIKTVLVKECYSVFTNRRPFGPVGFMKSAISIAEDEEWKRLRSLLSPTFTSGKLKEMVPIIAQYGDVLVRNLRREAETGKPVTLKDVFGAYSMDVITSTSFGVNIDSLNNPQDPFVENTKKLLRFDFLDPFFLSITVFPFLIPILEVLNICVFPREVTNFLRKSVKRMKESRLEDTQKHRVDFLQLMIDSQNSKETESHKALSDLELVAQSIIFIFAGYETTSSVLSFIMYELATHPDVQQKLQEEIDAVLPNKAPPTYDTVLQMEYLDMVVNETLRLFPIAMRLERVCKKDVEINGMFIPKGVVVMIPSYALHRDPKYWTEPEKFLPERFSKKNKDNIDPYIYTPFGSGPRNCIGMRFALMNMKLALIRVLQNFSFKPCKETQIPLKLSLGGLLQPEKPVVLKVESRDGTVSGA
# Chain of Cytochrome P450 2D6 (P10635 whole entry): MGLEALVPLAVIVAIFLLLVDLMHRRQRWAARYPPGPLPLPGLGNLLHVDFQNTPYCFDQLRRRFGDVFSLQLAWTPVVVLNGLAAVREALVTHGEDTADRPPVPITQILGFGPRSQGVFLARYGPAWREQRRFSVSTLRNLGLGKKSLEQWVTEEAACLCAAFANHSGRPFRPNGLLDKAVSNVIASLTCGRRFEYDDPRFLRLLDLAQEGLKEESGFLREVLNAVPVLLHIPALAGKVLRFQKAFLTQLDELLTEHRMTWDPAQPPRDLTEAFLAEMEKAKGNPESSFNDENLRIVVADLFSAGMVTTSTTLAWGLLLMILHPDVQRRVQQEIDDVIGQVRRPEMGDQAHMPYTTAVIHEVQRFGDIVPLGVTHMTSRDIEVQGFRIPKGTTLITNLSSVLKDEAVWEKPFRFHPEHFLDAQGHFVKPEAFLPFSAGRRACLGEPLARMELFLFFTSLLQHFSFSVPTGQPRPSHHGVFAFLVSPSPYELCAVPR
SMILES,MIC [1] [µg/mL],MIC [2] [µg/mL],MIC [3] [µg/mL],MIC [4] [µg/mL],MIC [15] [µg/mL],AUC/dose [16] [microg.hr/mL per mg/kg],other results
CCNC(=O)Nc1nc2cc(-c3cccnc3)cc(-c3ncccc3F)c2[nH]1,≤ 0.008,0.016,1,0.031,–,–,MIC [5]: 1 µg/mL; Ki [6]: 6 nM
C=CNC(=O)Nc1nc2cc(-c3cncc(F)c3)cc(-c3ncccn3)c2[nH]1,–,–,–,–,–,–,Drug metabolism [8]: metabolite_detected; Drug metabolism [9]: metabolite_detected; Drug metabolism [10]: metabolite_detected; Drug metabolism [11]: metabolite_detected
O=C(Nc1nc2cc(-c3cncc(F)c3)cc(-c3ncccn3)c2[nH]1)NC1CO1 (stereo not given),–,–,–,–,–,–,Drug metabolism [8]: metabolite_detected; Drug metabolism [9]: metabolite_detected; Drug metabolism [10]: metabolite_detected; Drug metabolism [11]: metabolite_detected
CC1NC(=O)Nc2nc3c(-c4ncccn4)cc(-c4cncc(F)c4)cc3n21 (stereo not given),–,–,–,–,–,–,Drug metabolism [12]: metabolite_detected; Drug metabolism [8]: metabolite_detected; Drug metabolism [9]: metabolite_detected; Drug metabolism [10]: metabolite_detected; Drug metabolism [13]: metabolite_detected; Drug metabolism [14]: metabolite_detected; Drug metabolism [11]: metabolite_detected
NC(=O)Nc1nc2cc(-c3cncc(F)c3)cc(-c3ncccn3)c2[nH]1,–,–,> 8,> 8,–,–,–
CCCC(=O)Nc1nc2cc(-c3cncc(F)c3)cc(-c3ncccn3)c2[nH]1,–,–,> 8,> 8,–,–,–
CCOC(=O)Nc1nc2cc(-c3cncc(F)c3)cc(-c3ncccn3)c2[nH]1,0.008,0.016,> 8,0.016,0.016,–,–
COCC(=O)Nc1nc2cc(-c3cncc(F)c3)cc(-c3ncccn3)c2[nH]1,0.032,0.032,8,0.064,0.032,–,–
CCNC(=O)Nc1nc2cc(-c3cccnc3)c(F)c(-n3cccn3)c2[nH]1,0.032,0.063,2,0.25,–,10.8,–
CCNC(=O)Nc1nc2cc(-c3ccc(C(C)O)nc3)c(F)c(-n3cccn3)c2[nH]1 (stereo not given),0.032,0.125,3,0.125,0.5,–,–
CCNC(=O)Nc1nc2cc(-c3ccc(C(O)CC)nc3)c(F)c(-n3cccn3)c2[nH]1 (stereo not given),0.032,0.125,2,0.063,0.25,7.2,–
CCNC(=O)Nc1nc2cc(-c3ccc([C@@H](O)CC)nc3)c(F)c(-n3cccn3)c2[nH]1,0.016,0.063,1,0.063,0.5,8.4,–
CCNC(=O)Nc1nc2cc(-c3ccc([C@H](O)CC)nc3)c(F)c(-n3cccn3)c2[nH]1,0.063,0.063,4,0.25,0.25,–,–
CCNC(=O)Nc1nc2c(-n3cccn3)cc(-c3cccnc3)cc2[nH]1,0.016,0.063,4,0.25,–,5.7,–

# Now from value to compound, other results behind:
MIC [1] [µg/mL],MIC [2] [µg/mL],MIC [3] [µg/mL],MIC [4] [µg/mL],MIC [15] [µg/mL],AUC/dose [16] [microg.hr/mL per mg/kg],SMILES,other results
≤ 0.008,0.032,0.25,0.031,–,–,CCNC(=O)Nc1nc2cc(-c3cnc(C(C)(C)O)nc3)cc(-c3ncccc3F)c2[nH]1,MIC [5]: 1 µg/mL; Ki [7]: < 6 nM; Ki [6]: < 4 nM
> 8,> 8,> 8,> 8,> 8,–,CNCC(=O)Nc1nc2cc(-c3cncc(F)c3)cc(-c3ncccn3)c2[nH]1,–
0.016,0.125,1,0.25,0.5,13.8,CCNC(=O)Nc1nc2cc(-c3ccc(CN4CCOCC4)nc3)c(F)c(-n3cccn3)c2[nH]1,–
0.016,0.063,0.5,0.063,0.25,1.9,CCNC(=O)Nc1nc2cc(-c3ccc(CN4CCOCC4)nc3)c(F)c(-n3cc(C)cn3)c2[nH]1,–
0.008,0.016,0.125,0.016,0.032,0.2,CCNC(=O)Nc1nc2cc(-c3cc(C)n(Cc4ccccn4)c(=O)c3)c(F)c(-n3cc(C)cn3)c2[nH]1,–
0.032,0.063,0.25,0.125,0.5,4.3,CCNC(=O)Nc1nc2cc(-c3cnc(C(C)(C)O)nc3)cc([C@H]3CCCO3)c2[nH]1,–
0.5,1,2,1,2,–,CCNC(=O)Nc1nc2cc(-c3cnc(C(C)(C)O)nc3)cc([C@@H]3CCCO3)c2[nH]1,–
0.25,0.5,4,0.5,2,–,CCNC(=O)Nc1nc2cc(-c3cnc(C(C)(C)O)nc3)c(F)c([C@@H]3CCCO3)c2[nH]1,–
0.125,0.25,4,1,–,–,CCNC(=O)Nc1nc2cc(-c3cccnc3)cc(C3CCCO3)c2[nH]1 (racemic),–
0.125,0.5,2,1,1,10.5,CCNC(=O)Nc1nc2cc(-c3cncnc3)cc(C3CCCO3)c2[nH]1 (racemic),–
0.016,0.25,0.75,0.75,0.25,–,CCNC(=O)Nc1nc2cc(-c3ccn(C)c(=O)c3)cc(C3CCCO3)c2[nH]1 (racemic),–
0.008,0.125,0.25,0.125,0.25,–,CCNC(=O)Nc1nc2cc(-c3cc(C)n(Cc4ccccn4)c(=O)c3)cc(C3CCCO3)c2[nH]1 (racemic),–
0.063,0.25,2,0.5,1,2.6,CCNC(=O)Nc1nc2cc(-c3ccc(C(C)(C)O)nc3)cc(C3CCCO3)c2[nH]1 (racemic),–
0.032,0.25,0.5,0.25,0.5,5.5,CCNC(=O)Nc1nc2cc(-c3cnc(C(C)(C)O)nc3)cc(C3CCCO3)c2[nH]1 (racemic),–
0.032,0.125,0.5,0.063,0.5,–,CCNC(=O)Nc1nc2cc(-c3cnc(C(C)(C)O)nc3)c(F)c(C3CCCO3)c2[nH]1 (racemic),–
